ChEMBL document CHEMBL4052792, “3-Hydroxykynurenine, a Tryptophan Metabolite Generated during the Infection, Is Active Against Trypanosoma cruzi” (ACS Med Chem Lett, 2017)
Activity calls are given as the source filed them. The calls are words filed in the database; no cut-off is given here.

Legend:
[1] = Induction of apoptosis in BALB/C mouse BMDM assessed as cells with hypodiploid DNA content at 0.2 uM after 24 hrs by FITC/propidium iodide staining based flow cytometric analysis (reference value: 29.9%); type: functional
[2] = tested on: Trypanosoma cruzi; assay: Induction of mitochondrial membrane depolarization in Trypanosoma cruzi Tulahuen trypomastigotes at 0.2 uM after 24 hrs by Rh123/propidium iodide staining-based flow cytometric analysis (reference value: 3.25 +/- 1.66%); type: functional
Procedure, shortened: (§1)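 Trypomastigotes were treated with 3-HK for 24 h at 37 °C, then incubated with PI plus Rh123. Rh123 fluorescence was read by flow cytometry in PI-negative (live) parasites. The depolarized fraction was taken as the low-fluorescence M2 population. Index of variation = (treated median − control median)/control median. Three experiments were run.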

[3] = tested on: Trypanosoma cruzi; assay: Induction of mitochondrial membrane potential in Trypanosoma cruzi Tulahuen trypomastigotes at 10 mM after 24 hrs by Rh123/PI staining-based flow cytometric analysis (reference value: 3.25 +/- 1.66%); type: functional; procedure, shortened: as §1
[4] = tested on: Trypanosoma cruzi; assay: Trypanocidal activity against Trypanosoma cruzi Tulahuen amastigotes infected in BALB/C mouse bone marrow derived macrophages assessed as decrease in parasite infected macrophages at 200 uM after 72 hrs by immunofluorescence assay; type: functional
Procedure, shortened: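 Macrophages were infected with trypomastigotes and treated with 3-HK for 24 h. Immunofluorescence counts were made at 72 h post-infection. Intracellular parasites per 200 cells were expressed relative to medium-treated cultures, and infected cells were counted among 200 macrophages. Data are means ± SD of four independent experiments.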

[5] = tested on: Trypanosoma cruzi; assay: (§2) Trypanocidal activity against Trypanosoma cruzi Tulahuen amastigotes infected in BALB/C mouse bone marrow derived macrophages assessed as parasite infected macrophages at 20 uM treated for 24 hrs followed by compound washout measured after 48 hrs by immunofluorescence assay (reference value: 26.84 +/- 7.81%); type: functional
[6] = tested on: Trypanosoma cruzi; assay: as §2, with “200” for “20”; type: functional
[7] = tested on: Trypanosoma cruzi; assay: as §2, with “400” for “20”; type: functional
[8] = tested on: Trypanosoma cruzi; assay: as §2, with “800” for “20”; type: functional
[9] = tested on: Trypanosoma cruzi; assay: as §2, with “1200” for “20”; type: functional
[10] = tested on: Trypanosoma cruzi; assay: as §2, with “2000” for “20”; type: functional
[11] = tested on: Trypanosoma cruzi; assay: Trypanocidal activity against Trypanosoma cruzi Tulahuen amastigotes infected in BALB/C mouse bone marrow derived macrophages assessed as endocytic index at 2 uM treated for 24 hrs followed by compound washout measured after 48 hrs by immunofluorescence assay (reference value: 213.66 +/- 58.79); type: functional
[12] = tested on: Trypanosoma cruzi; assay: Trypanocidal activity against Trypanosoma cruzi Tulahuen amastigotes infected in BALB/C mouse bone marrow derived macrophages assessed as endocytic index at 2000 uM treated for 24 hrs followed by compound washout measured after 48 hrs by immunofluorescence assay (reference value: 213.66 +/- 58.79); type: functional
[13] = tested on: Trypanosoma cruzi; assay: Trypanocidal activity against Trypanosoma cruzi Tulahuen amastigotes infected in BALB/C mouse bone marrow derived macrophages assessed as reduction in parasite infected macrophages at 0.2 uM after 72 hrs by immunofluorescence assay relative to control; type: functional
[14] = tested on: Trypanosoma cruzi; assay: Ratio of IC50 for Trypanosoma cruzi Tulahuen trypomastigotes infected in BALB/C mouse bone marrow derived macrophages to IC50 for Trypanosoma cruzi Tulahuen amastigotes infected in BALB/C mouse bone marrow derived macrophages; type: functional
[15] = tested on: Trypanosoma cruzi; assay: Trypanostatic activity against Trypanosoma cruzi Tulahuen amastigotes infected in BALB/C mouse bone marrow derived macrophages assessed as swollen mitochondrion at 20 uM after 24 hrs by transmission electron microscopic analysis; type: functional
Procedure, shortened: (§3)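 Bone marrow-derived macrophages were infected for 24 h, then exposed to 20 μM for 24 h or left untreated. Intracellular amastigote ultrastructure was examined by transmission electron microscopy, covering mitochondrion, nucleus, kinetoplast, flagellum, flagellar pocket, subpellicular microtubules and cytoplasmic structures.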

[16] = tested on: Trypanosoma cruzi; assay: Trypanostatic activity against Trypanosoma cruzi Tulahuen amastigotes infected in BALB/C mouse bone marrow derived macrophages assessed as kinetoplast structure disorganization at 20 uM after 24 hrs by transmission electron microscopic analysis; type: functional; procedure, shortened: as §3
[17] = tested on: Trypanosoma cruzi; assay: Trypanostatic activity against Trypanosoma cruzi Tulahuen amastigotes infected in BALB/C mouse bone marrow derived macrophages assessed as effect on flagellum structure at 20 uM after 24 hrs by transmission electron microscopic analysis; type: functional; procedure, shortened: as §3
[18] = tested on: PBMC; assay: Cytotoxicity against human PBMC assessed as reduction in cell viability at 0.2 to 2000 uM after 24 hrs by trypan blue exclusion assay; type: cell-based
Procedure, shortened: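 Mammalian cells (human PBMC, Swan 71, Jurkat; bone marrow-derived macrophages; J774) were exposed to 3-HK at 0.2 to 2000 μM for 24 h. Viability was then scored by trypan blue exclusion.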

[19] = tested on: PBMC; assay: Cytotoxicity against human PBMC assessed as reduction in cell viability at 1200 to 2000 uM after 48 hrs by trypan blue exclusion assay; type: cell-based
Procedure, shortened: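 Human PBMC and Jurkat cells were treated for 48 h with a range of 3-HK concentrations or left untreated. Viable cells were counted under light microscopy by trypan blue exclusion. Data are means ± SD of four independent experiments.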

[20] = Induction of apoptosis in BALB/C mouse BMDM assessed as cells with hypodiploid DNA content at 20 uM after 24 hrs by FITC/propidium iodide staining based flow cytometric analysis (reference value: 29.9%); type: functional
[21] = Induction of apoptosis in BALB/C mouse BMDM assessed as cells with hypodiploid DNA content at 200 uM after 24 hrs by FITC/propidium iodide staining based flow cytometric analysis (reference value: 29.9%); type: functional
[22] = Induction of apoptosis in BALB/C mouse BMDM assessed as cells with hypodiploid DNA content at 1200 uM after 24 hrs by FITC/propidium iodide staining based flow cytometric analysis (reference value: 29.9%); type: functional
[23] = Induction of apoptosis in BALB/C mouse BMDM assessed as cells with hypodiploid DNA content at 2000 uM after 24 hrs by FITC/propidium iodide staining based flow cytometric analysis (reference value: 29.9%); type: functional
[24] = Induction of apoptosis in BALB/C mouse BMDM assessed as cells with hypodiploid DNA content at 10000 uM after 24 hrs by FITC/propidium iodide staining based flow cytometric analysis (reference value: 29.9%); type: functional
[25] = tested on: Enterococcus faecalis; assay: Antimicrobial activity against vancomycin-resistant Enterococcus faecalis NCTC12201 after 8 hrs; type: functional; conditions: NCTC12201, 8 h
[26] = tested on: Trypanosoma cruzi; assay: Trypanocidal activity against Trypanosoma cruzi Tulahuen amastigotes infected in BALB/C mouse bone marrow derived macrophages assessed as reduction in endocytic index at 0.2 uM after 72 hrs by immunofluorescence assay relative to control; type: functional
[27] = tested on: Trypanosoma cruzi; assay: Trypanocidal activity against Trypanosoma cruzi Tulahuen trypomastigotes in culture medium after 48 hrs by trypan blue assay
[28] = tested on: Trypanosoma cruzi; assay: Trypanocidal activity against Trypanosoma cruzi Tulahuen trypomastigotes infected in BALB/C mouse bone marrow derived macrophages assessed as induction of cell lysis at trypomastigote stage after 24 hrs

Nc1c(O)cccc1C(=O)C[C@H](N)C(=O)O
Activity [1]: 27.5% | Activity [2]: 3.88% | Activity [3]: 40% | Activity [4]: Active | Activity [5]: 8.63% | Activity [6]: 7.76% | Activity [7]: 14.66% | Activity [8]: 15.1% | Activity [9]: 14.83% | Activity [10]: 16.31% | Activity [11]: 60.59 | Activity [12]: 104.34 | inhibition at 0.2 µM [13]: 59% | Ratio IC50 [14]: 6000 | Activity [15]: Active | Activity [16]: Active | Activity [17]: inactive | Activity [18]: Non-Toxic | Activity [19]: Toxic | Activity [20]: 25.9% | Activity [21]: 35.4% | Activity [22]: 26.3% | Activity [23]: 26.4% | Activity [24]: 29.5% | IC50 [25]: 30 to 137 µM | inhibition at 0.2 µM [26]: 68% | IC50 [27]: 200 µM | IC50 [28]: 1200 µM
